The values below come from ChEMBL document CHEMBL4184143 (J Med Chem, 2017).

Data set [1] is described as follows: Drug level in SCID mouse at 25 mg/kg, po after 1 hr by LC-MS/MS analysis. The data set is classed as ADME, organism-based. To be noted: in vivo, read-out: Drug uptake. The method, boiled down: (§1)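 SCID mice received a single oral dose of 25 mg/kg in 20% (v/v) PCP/70% (v/v) PBS vehicle. Blood was collected and centrifuged to plasma, which was stored at −80 °C. Plasma drug concentration was measured by a validated LC–MS/MS method.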

Data set [2] can be described thus: Drug level in SCID mouse at 25 mg/kg, po after 3 hrs by LC-MS/MS analysis. It counts as ADME, organism-based. The conditions noted are these: in vivo, read-out: Drug uptake. The method, boiled down: as §1
The subject of the next data set is MOLM-13. The experiment in a line: Growth inhibition of human MOLM13 cells after 4 days by WST-8 assay. The conditions noted are these: MOLM-13, 96 h. The data set is classed as functional, cell-based. An outline of the steps:
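MOLM-13 leukemia cells were seeded at 10,000 cells/well and exposed to serially diluted compound for 4 days. Signal was normalized to DMSO controls, and IC50 was fitted by nonlinear regression.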

Data set [3] deals with MV4-11. Nature of the data set: Growth inhibition of human MV4-11 cells after 4 days by WST-8 assay. The data set is classed as functional, cell-based. To be noted: MV4-11, 96 h.
In data set [4] the target is T1, Bromodomain-containing protein 4 (Homo sapiens, UniProt O60885). The experiment in a line: Inhibition of FAM-labeled ZBA248 binding to recombinant human N-terminal His6-tagged BRD4 bromodomain 2 (333 to 460 residues) expressed in Rosetta2 DE3 cells after 30 mins by Flourescence polarization assay. It counts as biochemical.
Data set [5] has as its target T1, Bromodomain-containing protein 4. The experiment in a line: Inhibition of FAM-labeled ZBA248 binding to recombinant human N-terminal His6-tagged BRD4 bromodomain 1 (44 to 168 residues) expressed in Rosetta2 DE3 cells after 30 mins by Flourescence polarization assay. It counts as biochemical.
Data set [6] is described as follows: Drug level in SCID mouse at 25 mg/kg, po after 6 hrs by LC-MS/MS analysis. It counts as ADME, organism-based. To be noted: in vivo, read-out: Drug uptake. The method, boiled down:
as §1

The test system of data set [7] is MV4-11. The experiment in a line: Antitumor activity against human MV4-11 cells xenografted in SCID mouse assessed as tumor growth inhibition at 50 mg/kg, po qd measured 2 to 3 times weekly during treatment and once weekly post dose. To be noted: MV4-11, po, read-out: TGI. The data set is classed as functional. An outline of the steps: (§2)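 At ~100 mm3, mice were randomized to treatment or vehicle control. Tumors were measured by electronic calipers. Animals were checked daily for signs of toxicity and weighed 2–3 times weekly on treatment, then at least weekly afterwards.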

In data set [8] the test system is Mus musculus. The experiment in a line: Toxicity in SCID mouse implanted with human MV-411 cells assessed as weight loss at 50 mg/kg, po qd measured 2 to 3 times weekly during treatment and weekly post dose. It counts as organism-based. The conditions noted are these: in vivo. The method, boiled down:
as §2

The test system of data set [9] is Mus musculus. Nature of the data set: Toxicity in SCID mouse implanted with human MV4-11 cells at 50 mg/kg, po qd measured 2 to 3 times weekly during treatment and once weekly post dose. The data set is classed as organism-based. The conditions noted are these: in vivo. The method, boiled down: as §2
Data set [10] can be described thus: Half life in Sprague-Dawley rat at 25 mg/kg, po by LC/MS method. The conditions noted are these: in vivo. It counts as ADME, organism-based. The method, boiled down:
(§3)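 Sprague Dawley rats were dosed iv at 5 mg/kg or orally at 25 mg/kg, with compound dissolved in 20% (v/v) PCP/70% (v/v) PBS vehicle. Blood was drawn by catheter at 0, 5, 15, 30 min and 1, 2, 4, 6, 8, 24 h and spun to plasma, which was stored at −80 °C. Plasma drug was quantified by a validated LC–MS/MS method, and parameters were derived noncompartmentally.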

Data set [11] in a line: Cmax in Sprague-Dawley rat at 25 mg/kg, po by LC/MS method. The data set is classed as ADME, organism-based. Details: dose 25 mg/kg, route oral. To be noted: in vivo. An outline of the steps: as §3
A short description of data set [12]: AUC (0 to t) in Sprague-Dawley rat at 25 mg/kg, po by LC/MS method. It counts as ADME, organism-based. To be noted: in vivo. An outline of the steps: as §3
Data set [13] can be described thus: Half life in CD1 mouse liver microsomes at 1 uM by LC/MS method. The data set is classed as ADME, microsome.
A short description of data set [14]: Half life in Sprague-Dawley rat liver microsomes at 1 uM by LC/MS method. The data set is classed as ADME, microsome.
Data set [15] in a line: Half life in human liver microsomes at 1 uM by LC/MS method. The data set is classed as ADME, microsome.
Data set [16] in a line: Aqueous solubility of the compound in 5% DMSO/10% cremophor/85% saline. The data set is classed as physicochemical. To be noted: buffer.

Take `COc1cc2c(cc1-c1c(C)noc1C)[nH]c1ncnc(-c3c(C4CC4)n[nH]c3C)c12`: in data set [1], the concentration at 1 h is 2200 ng/mL. Also, in data set [2], the concentration at 3 h is 872 ng/mL. In addition, the IC50 came out at 36 nM in the data set with MOLM-13, 6 nM in the data set with MV4-11 [3], 11.7 nM in data set [4] and 24.1 nM in data set [5]. Further, the results for the Ki in data set [4] and in data set [5] were 2.7 nM and 7 nM, respectively. Also, the concentration at 6 h in data set [6] came to 72 ng/mL.
Turning to `COc1cc2c(cc1-c1c(C)noc1C)ncc1[nH]c(=O)n([C@H](C)c3ccccn3)c12`, the inhibition in vivo at 50 mg/kg in the data set on MV4-11 [7] is above 80%. For the same molecule, the Activity entry with Mus musculus [8] and in the data set on Mus musculus [9] was “Non-Toxic” throughout.
Consider `COc1cc2c(cc1-c1c(C)noc1C)[nH]c1ncnc(-c3c(C)[nH]c4ccccc34)c12`, for which the IC50 came to 65 nM in the data set on MOLM-13, 6.6 nM with MV4-11 [3], 1.1 nM in data set [4] and 5 nM in data set [5]. In addition, the Ki in [4] is below 0.5 nM; in data set [5], 0.7 nM. The half-life in [10] was 1.7 h. Besides, in data set [11], the concentration peaked (Cmax) at 1400 ng/mL. In data set [12], this molecule displayed an area under the curve AUC(0-t) of 13400 ng·h/mL. Also, the t1/2 in [13] is 4 min; in data set [14] it was above 1 h; in [15] it was 8 min. In addition, the solubility result in [16] is reported as “Insoluble”.
